The target of experiment [1] is T1, Autotaxin (Homo sapiens, UniProt Q13822).
For experiment [2], the target named is T2, Ectonucleotide pyrophosphatase/phosphodiesterase family member 7 (Homo sapiens) (UniProt Q6UWV6).
T2 sequence (whole entry): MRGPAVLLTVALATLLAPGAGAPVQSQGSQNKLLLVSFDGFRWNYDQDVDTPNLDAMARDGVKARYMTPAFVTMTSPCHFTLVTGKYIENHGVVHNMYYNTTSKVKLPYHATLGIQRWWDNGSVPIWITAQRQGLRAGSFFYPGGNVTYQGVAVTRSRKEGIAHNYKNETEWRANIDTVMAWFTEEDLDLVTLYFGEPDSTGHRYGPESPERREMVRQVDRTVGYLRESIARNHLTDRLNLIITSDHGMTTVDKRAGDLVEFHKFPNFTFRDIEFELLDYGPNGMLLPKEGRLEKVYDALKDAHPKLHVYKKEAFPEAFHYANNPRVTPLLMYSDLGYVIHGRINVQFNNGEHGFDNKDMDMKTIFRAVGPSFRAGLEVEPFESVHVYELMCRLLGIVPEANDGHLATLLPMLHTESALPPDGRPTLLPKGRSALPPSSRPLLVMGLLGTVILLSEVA
The experiment is described as follows: Inhibition of NPP7 expressed in human HEK293 cells at 10 uM. The experiment is classed as cell-based. A digest of the protocol: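 Enzyme was soluble NPP7 in concentrated (10 kDa cutoff) serum-free conditioned medium from transiently transfected HEK293 cells, making up one-third of the assay volume. Substrate was pNPPC at […] in 50 mM Tris-HCl pH 8.5, 150 mM NaCl, 10 mM taurocholic acid, no EDTA, with inhibitor at 10 µM. A405 was read every 2 min and reported at 1 h, normalized to vehicle after blank subtraction. Mean ± SD of ≥3 wells.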

Experiment [3] concerns the target T1, Autotaxin. This is another data set of the same source.
The target of experiment [4] is T1, Autotaxin. This is another data set of the same source.
In experiment [5] the target is T3, Glycerophosphocholine cholinephosphodiesterase ENPP6 (Homo sapiens) (UniProt Q6UWR7).
T3 sequence (whole entry): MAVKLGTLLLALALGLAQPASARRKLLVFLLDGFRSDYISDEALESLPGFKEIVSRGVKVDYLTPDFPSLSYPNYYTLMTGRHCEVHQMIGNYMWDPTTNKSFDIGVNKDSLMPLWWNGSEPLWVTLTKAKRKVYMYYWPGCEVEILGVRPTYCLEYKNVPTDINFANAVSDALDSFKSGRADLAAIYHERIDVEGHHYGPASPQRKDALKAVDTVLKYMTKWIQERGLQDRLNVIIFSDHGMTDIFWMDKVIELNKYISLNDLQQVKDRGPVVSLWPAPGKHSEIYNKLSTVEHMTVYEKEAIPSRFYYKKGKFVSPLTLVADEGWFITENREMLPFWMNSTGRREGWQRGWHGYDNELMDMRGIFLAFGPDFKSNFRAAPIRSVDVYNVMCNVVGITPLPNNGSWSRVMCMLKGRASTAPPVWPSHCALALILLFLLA
The experiment can be described thus: Inhibition of NPP6 expressed in human HEK293 cells at 10 uM. In kind it is cell-based. Put shortly:
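Enzyme was soluble NPP6 in unconcentrated serum-free conditioned medium from transiently transfected HEK293 cells (48 h), making up one-third of the assay volume. Substrate was pNPPC at […] in 100 mM Tris-HCl pH 9.0, 500 mM NaCl, 0.05% Triton X-100, with inhibitor at 10 µM. A405 was read every 2 min and reported at 1 h, blank-subtracted and normalized to vehicle. Mean ± SD of ≥3 wells.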

Experiment [6] concerns the target T1, Autotaxin. The source holds these as a separate data set.
In experiment [7] the target is T1, Autotaxin. The experiment can be described thus: Competitive-type inhibition of autotaxin-mediated FS3 hydrolysis by Michaelis-Menten analysis. Put shortly: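 ATX from ~10-fold concentrated serum-free conditioned medium of MDA-MB-435 cells. […] Buffer was 50 mM Tris pH 8.0 with salts and 30 µM charcoal-stripped BSA, 37 °C, fluorescence read every 2 min at ex 485/em 528. Initial rates were fitted to inhibition models, and the mechanism was assigned by lowest average percent residuals.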

For experiment [8], the target named is T1, Autotaxin. The experiment can be described thus: Noncompetitive inhibition of autotaxin-mediated pNP-TMP hydrolysis by Michaelis-Menten analysis for enzyme-substrate complex. A digest of the protocol:
(§1)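 ATX from ~10-fold concentrated serum-free conditioned medium of MDA-MB-435 cells, used without further manipulation. […] Absorbance at 405 nm read every 2 min gave initial rates. Km came from zero-inhibitor data. Ki (free enzyme) and K'i (enzyme–substrate complex) were fitted by non-linear models, and the mechanism was assigned by the lowest average percent residuals.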

For experiment [9], the target named is T1, Autotaxin. The experiment is described as follows: Noncompetitive inhibition of autotaxin-mediated pNP-TMP hydrolysis by Michaelis-Menten analysis. Put shortly:
as §1

Active and inactive are the calls of the source.

By Ki is commonly meant the equilibrium dissociation constant of an inhibitor or competing ligand from its target. What is called IC50 is the concentration needed to halve the response being measured. A high value points to weaker potency in that assay. On to `O=C(O)c1cccc(NC(=O)c2ccc3c(c2)C(=O)N(c2ccc(/N=N/c4ccccc4)cc2)C3=O)c1`, for which the Ki at Autotaxin [1] came out at 15.1 µM; at Autotaxin [3], 40.3 µM. Further, the inhibition entry in [2] and in experiment [5] was “inactive” in each case. Further, on Autotaxin [4], the IC50 was determined as 12.8 µM.
Regarding `CCn1cc(C(=O)O)c(=O)c2cnc(N3CCN(C(=S)NC(=O)C4c5ccccc5Oc5ccccc54)CC3)nc21`, the inhibition result in experiment [2] and in [5] was “inactive” in each case.
On to `O=C(O)c1ccc(Oc2ccc(C(=O)c3ccc4c(c3)C(=O)N(c3cccc5ccccc35)C4=O)cc2)cc1`, for which the IC50 on Autotaxin [6] and against Autotaxin [4] was 6.8 µM in each case. For the same molecule, the Ki at Autotaxin [1] turned out to be 5.8 µM; on Autotaxin [3], 32.3 µM. Further, the inhibition entry in [2] and in [5] was “inactive” each time.
On to `CCn1cc(C(=O)O)c(=O)c2cnc(N3CCN(C(=S)Nc4cc(Cl)cc(Cl)c4)CC3)nc21`, for which, on Autotaxin [6], the IC50 came out at 1.2 µM. Also, the inhibition entry in experiment [2] and in experiment [5] was “inactive” throughout. In addition, the Ki at Autotaxin [7] is 1.9 µM; on Autotaxin [8], 6.5 µM; at Autotaxin [9], 6.5 µM.
In the case of `O=C(O)c1ccc(CN2C(=O)c3ccc(C(=O)c4ccc5c(c4)C(=O)N(Cc4ccc(C(=O)O)cc4)C5=O)cc3C2=O)cc1`, the inhibition result in [2] and in [5] was “inactive” each time. Also, the Ki on Autotaxin [7] stood at 5 µM. This molecule also gave an IC50 against Autotaxin [4] of 12.8 µM.
Take `CCn1c(SCC(=O)Nc2ccc(C(=O)O)cc2)nc2nc3c(cc2c1=O)CCCC3`: the inhibition entry in experiment [2] and in [5] was “inactive” in each case.

The values are drawn from ChEMBL document CHEMBL1157718, “Characterization of non-lipid autotaxin inhibitors” (Bioorg Med Chem, 2010).
